Compound activity as filed in PubChem BioAssay.
Most compounds without a hit are left out; they make up all but 1.5% or so of the library.
mABHD4 FP = ABHD4 (mouse) inhibition, primary FP screen; AID 720543; inhibition, % at 8.92 µM; 0.54% of 370,000 active; purified mABHD4, FP-Rh probe fluorescence polarization; Q8VD66;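 active = inhibition exceeding the mean over every tested compound plus 3 SD, cut at about 30% in these data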;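 note: 0% = plate median of compound wells and 100% = S159A mutant with DMSO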
Target sequence (Q8VD66 whole entry, looked up): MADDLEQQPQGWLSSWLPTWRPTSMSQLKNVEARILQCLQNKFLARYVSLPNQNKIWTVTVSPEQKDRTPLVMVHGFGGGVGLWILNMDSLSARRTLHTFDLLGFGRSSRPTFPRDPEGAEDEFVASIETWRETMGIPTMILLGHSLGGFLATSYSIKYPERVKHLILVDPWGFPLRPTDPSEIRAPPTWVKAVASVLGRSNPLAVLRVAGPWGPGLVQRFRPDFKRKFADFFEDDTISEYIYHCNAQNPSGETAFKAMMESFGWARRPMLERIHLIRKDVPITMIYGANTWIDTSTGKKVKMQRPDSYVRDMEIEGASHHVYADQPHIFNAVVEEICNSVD
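system = mouse ABHD4 enzyme, wild type | medium = HEPES pH 7.0, NaCl, Pluronic buffer | also added = FP-Rh probe | incubation = Enzyme–compound pre-incubation 45 min, then probe 60 min, both 25 °C | technique = fluorescence polarization, excitation 525 nm, emission 598 nm, BODIPY TMR filters | controls = S159A mutant high control, sample median low control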
HTRA1 inh = inhibitors of human serine peptidase HTRA1; AID 504803; recombinant HTRA1, FP-rhodamine activity-based probe, fluorescence polarization; Q92743; 0.5% of 340,000 active; inhibition, % at 5.96 µM; in the data active = inhibition above about 36%;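 note: 0% = enzyme with DMSO and 100% = wells lacking enzyme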
SIAE primary = inhibitors of human sialic acid acetylesterase SIAE. Q9HAT2. SIAE FP-Rh probe binding, fluorescence polarization. inhibition, % at 9.66 µM. 0.69% of 370,000 active. AID 1053197;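 active = inhibition above a cutoff: mean of compounds within the control limits plus 3 SD of those, cut at about 17% in these data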;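 note: 0% = plate median of compound wells and 100% = probe without SIAE protein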
DAGLB inhibitor = blocks human DAGLB lipase activity. Q8NCG7. 0.059% of 340,000 active. AID 504411. inhibition, % at 5.17 µM. HEK293T DAGLB membrane lysate, EnzChek fluorogenic substrate; in the data active = inhibition above about 34%;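 note: 0% = enzyme with vehicle and 100% = wells lacking enzyme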
TCR CD3 inh = inhibitors of human TCR-CD3 interaction | TAMRA-labeled TCR probe fluorescence, biochemical | inhibition, % at 9.4 µM | 0.37% of 360,000 active | AID 651800;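 note: recombinant mutant TCR 2C K166C tagged with TAMRA read by polarization; 0% = receptor in buffer alone and 100% = receptor with positive control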
BSA TAMRA ctr = BSA probe counter-screen for TCR-CD3 inhibitors; shares compounds with TCR CD3 inh; TAMRA-labeled BSA probe fluorescence counterscreen; inhibition, % at 9.4 µM; 10% of 1,200 active; AID 652035; in the data active = inhibition above about 23%;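 note: 0% = buffer low control and 100% = reference high control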
TCR-CD3 inh conf = confirmation of human TCR-CD3 interaction inhibitors. inhibition, % at 9.4 µM. shares compounds with TCR CD3 inh. 48% of 1,200 active. TAMRA-labeled TCR probe fluorescence binding assay
* hit, by the source's call; . = no result shown. Cut-off read from the data, not from the text of the source, unless noted: active = inhibition above about 19%; inactive = the rest.

SMILES	mABHD4 FP	HTRA1 inh	SIAE primary	DAGLB inhibitor	TCR CD3 inh	BSA TAMRA ctr	TCR-CD3 inh conf
COc1ccc(/C=N/Nc2nc(NCc3ccco3)nc(Nc3ccc(OC)cc3)n2)cc1	19.4	-3.6	0.6	3.9	0.9	.	.
CCN(CC)S(=O)(=O)c1cccc2cccnc12	-0.5	5.5	0.0	-0.5	8.8	.	.
O=[N+]([O-])c1ccc(OC[C@@H](O)CN2CCC(C(O)(c3ccccc3)c3ccccc3)CC2)c(Cl)c1	-0.1	.	-6.6	.	.	.	.
Cc1ccc(S(=O)(=O)N/N=C/c2cccn2-c2ccc(Cl)cc2)cc1	-12.9	-7.7	2.8	-1.9	8.5	.	.
CCOc1ccc(S(=O)(=O)NCCC(=O)NCCCSc2ccccc2)cc1	-2.2	-11.8	0.6	-1.6	43.2*	-0.7	1.7
O=C(CP(=O)(c1ccccc1)c1ccccc1)N/N=C/c1cc(Br)cc(Br)c1O	4.2	29.4	11.3	1.7	50.2*	-8.7	51.2*
CCOc1ccc(C(=O)Nc2cc(-c3nc4ccccc4[nH]3)ccc2Cl)cc1[N+](=O)[O-]	-50.1	-48.0	-78.1	-5.5	25.1*	19.5	39.6*
Cc1ccc(S(=O)(=O)N(C)c2ccc(OCC(=O)Nc3nc4c(ccc5ccccc54)s3)cc2)cc1	-2.1	-28.2	-15.4	-2.7	-9.2	.	.
CCn1c2c(n(C(C)=O)c1=O)C=C(C(=O)N1CCCC1)C(C)C(c1ccccc1)=C2 (configuration not stated)	6.2	.	10.2	.	0.3	.	.
NS(=O)(=O)c1ccc(-c2ccc(/C=N/Nc3ccc(C(=O)O)cc3)o2)cc1	17.8	-2.6	-4.1	2.9	-8.1	.	.
Cc1onc(-c2ccccc2)c1C(=O)NN=Cc1cc(Cl)cc(Cl)c1O	12.6	.	8.1	.	27.3*	-12.2	33.5*
C[C@@H]1CCCN1c1cccc2c1S(=O)(=O)N1CC[C@H](C1)O2	3.3	.	3.2	.	.	.	.
CCOC(=O)[C@@]12CCCC3=C1N(CCC3)C(=O)[C@H]2CC(=O)N1CCN(C(=O)c2ccco2)CC1	5.7	.	7.6	.	.	.	.
CSCCC(NC(=O)c1ccccc1Cl)C(=O)NNC(=O)c1ccccc1O (configuration not stated)	5.7	16.7	5.4	2.8	29.3*	-3.5	18.2
NS(=O)(=O)c1ccc(NC(=O)/C=C/c2cn(-c3ccccc3)nc2-c2cccc(Cl)c2)cc1	-45.5	-98.5	-230.3	1.1	24.4*	16.8	26.9*
COC(=O)[C@]12C[C@H](CC(=O)N3CCOCC3)C(=O)N(CCc3ccc(OC)c(OC)c3)C1=C[C@H](C(C)(C)C)O[C@@H]2C	0.6	.	12.8	.	-6.8	.	.
c1coc(-c2ccc3nncn3c2)c1	23.0	.	12.3	.	35.2*	-2.7	30.4*
Cc1ccccc1-c1cnn(-c2cccc([N+](=O)[O-])c2)c1N	5.4	-7.3	0.4	-2.5	4.1	.	.
C/C=C(/C)C(=O)Nc1cccc(C2=NOC3(C2)C[C@@H](C(N)=O)N(C(=O)c2ccc(OC)cc2)C3)c1 (some centres not stated)	1.0	-4.8	14.6	1.4	37.8*	3.2	3.8
COc1ccc(S(=O)(=O)N2CCN(CC(=O)c3ccc(O)c(O)c3)CC2)cc1	14.8	19.0	10.9	-0.5	24.9*	-4.0	18.0
COc1ccccc1NS(=O)(=O)c1ccc(O)c(C(=O)OCC(=O)Nc2ccccc2F)c1	-0.5	-4.2	4.7	-2.2	-3.3	.	.
O=C(CC1C(=O)NCCN1Cc1cccc(F)c1)NCCCCCN1CCOCC1 (configuration not stated)	6.9	5.6	10.4	-0.6	19.6*	1.3	-0.8
CN1CCc2c(c3ccccc3n2Cc2ccccc2)C1	-6.7	-2.9	7.1	1.5	-6.9	1.9	3.2
Cc1ccc(C(C)C)c(OCc2ccc(C(=O)N/N=C/c3ccc(O)cc3O)cc2)c1	-28.6	26.4	-13.8	0.6	25.5*	-17.7	22.1*
COC(=O)C1=C(C(C)=O)C(c2ccc(C)cc2)n2nnnc2N1 (configuration not stated)	6.5	4.6	10.0	0.0	9.2	.	.
SMILES	mABHD4 FP	HTRA1 inh	SIAE primary	DAGLB inhibitor	TCR CD3 inh	BSA TAMRA ctr	TCR-CD3 inh conf
Cc1ccc(/C=C2/C(=O)N(c3ccccc3)C(=S)N2C)o1	-1.8	0.0	2.6	-4.9	3.4	.	.
C[C@@H]1Cn2cnc(C(=O)N3CCN(C(=O)OC(C)(C)C)CC3)c2C(=O)N1	0.7	.	3.1	.	19.5*	2.6	1.6
O=C(CCc1ccccc1)NNC(=O)c1cc(Cl)ccc1O	-4.8	16.4	-0.1	8.6	23.7*	48.7*	46.6*
COc1ccccc1NC(=O)CN1CCN(CC(=O)Nc2ccc(Cl)c(C(F)(F)F)c2)CC1	-5.6	-32.8	-7.1	-3.0	5.7	.	.
CC(C)(C)c1ccc(-c2nnc(SCc3cccc4ccccc34)n2Cc2ccco2)cc1	-20.4	.	-7.9	.	.	.	.
COc1cc(C(=O)NC(CCSC)C(=O)OCC(=O)C(C)(C)C)cc(OC)c1OC (configuration not stated)	-3.2	-5.8	-5.2	1.7	-1.1	.	.
Cc1cc2cc(CNC(=O)c3ccc(S(=O)(=O)N4CCOCC4)cc3)ccc2n1C	22.7	15.4	8.5	1.5	48.1*	2.1	4.7
OCc1nc2ccccc2n1CCc1ccccc1	-1.5	-0.5	-7.3	-1.5	23.2*	-5.7	-3.2
COc1ccc(C(=O)NNC(=S)NC(=O)c2ccc(F)cc2)cc1Br	3.8	.	0.2	.	19.9*	-5.1	5.3
O=C(CSc1nc2cc(Cl)ccc2c(=O)n1Cc1ccco1)Nc1ccc(S(=O)(=O)N2CCOCC2)cc1	-55.2	-27.3	-47.1	-3.9	19.9*	13.4	25.8*
O=S1(=O)N[C@@H](Cc2ccccc2)COc2cc(N3CCCCC3)ccc21	-4.1	.	8.5	.	3.8	.	.
CNC(=S)NNC(=O)c1oc2nc(-c3ccccc3)cc(C)c2c1N	12.4	22.9	-2.3	-0.6	29.3*	-0.6	18.3
Nc1ncnc2c1ncn2C1OC(C(=O)NC2CC2)C(O)C1O (configuration not stated)	4.3	4.8	-1.3	-1.4	0.3	.	.
C=Cc1c(C)c2cc3[nH]c(cc4nc(cc5nc(cc1[nH]2)C(C)=C5CCC(=O)O)C(CCC(=O)O)=C4C)c(C)c3C=C	70.4*	68.8*	75.0*	3.9	36.7*	-8.8	19.1*
NC(=O)[C@@H]1CC2(CC(c3cccc(NC(=O)CC(c4ccccc4)c4ccccc4)c3)=NO2)CN1C(=O)c1ccc(Cl)cc1 (some centres not stated)	-75.8	-109.2	-68.5	-1.1	34.6*	7.5	19.7*
O=C(CCc1ccccc1)NNC(=O)c1ccccc1C(=O)O	7.2	7.7	-2.4	-0.4	8.3	.	.
O=C1NC(=O)C(=Cc2ccccc2)N1	-5.7	-2.3	-5.9	0.4	-5.3	.	.
COc1ccc(C(=O)NNC(=S)NC(=O)c2cccnc2)cc1	8.1	-1.7	8.3	0.3	38.4*	1.4	37.3*
O=S(=O)(c1ccc(F)cc1)N1CCCc2nc(-c3ccccc3)ccc21	-6.9	.	2.5	.	0.1	.	.
